What was measured:
[1] = target: T1, Solute carrier family 15 member 1 (Homo sapiens, UniProt P46059); assay: Inhibition of [14C]Gly-Sar transport by hPEPT1 in Caco-2 cell monolayers; type: cell-based
T1 sequence (P46059 whole entry): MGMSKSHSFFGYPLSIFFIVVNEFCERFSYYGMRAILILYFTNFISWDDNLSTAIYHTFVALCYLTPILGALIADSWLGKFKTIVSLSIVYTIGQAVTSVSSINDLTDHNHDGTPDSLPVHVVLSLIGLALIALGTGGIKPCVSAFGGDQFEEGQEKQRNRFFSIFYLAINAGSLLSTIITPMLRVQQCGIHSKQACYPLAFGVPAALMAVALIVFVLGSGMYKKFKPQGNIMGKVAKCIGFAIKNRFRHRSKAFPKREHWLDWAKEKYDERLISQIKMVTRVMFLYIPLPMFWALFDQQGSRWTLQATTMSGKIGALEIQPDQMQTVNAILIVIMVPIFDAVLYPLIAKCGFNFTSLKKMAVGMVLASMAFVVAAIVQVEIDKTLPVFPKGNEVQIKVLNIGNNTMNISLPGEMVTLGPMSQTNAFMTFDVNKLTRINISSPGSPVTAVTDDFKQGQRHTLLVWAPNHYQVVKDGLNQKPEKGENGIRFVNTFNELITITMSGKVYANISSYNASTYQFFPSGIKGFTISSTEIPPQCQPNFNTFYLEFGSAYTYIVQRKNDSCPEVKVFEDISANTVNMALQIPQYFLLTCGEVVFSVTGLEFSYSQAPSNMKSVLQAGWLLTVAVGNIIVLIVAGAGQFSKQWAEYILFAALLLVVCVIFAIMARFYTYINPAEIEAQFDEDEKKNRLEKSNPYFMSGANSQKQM
Procedure, shortened: (§1)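 Caco-2 monolayers on Transwell filters, used 25–27 days after seeding (TEER 354 ± 41 […]). Compound at varying concentrations plus 0.5 μCi [14C]-Gly-Sar in apical MES-buffered HBSS (pH 6.0, 0.05% BSA); HEPES buffer (pH 7.4) basolateral. Incubated 5 min at 37 °C with shaking, washed with ice-cold HBSS, and cell-associated radioactivity counted. Inhibition fitted to a Hill-type equation for IC50; Ki derived by Cheng–Prusoff using Gly-Sar Km 1.1 mM. Duplicates in three passages.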

[2] = target: T1, Solute carrier family 15 member 1; assay: Affinity for hPEPT1 in mature Caco-2 cell monolayers using [14C]-Gly-Sar; procedure, shortened: as §1

| Compound | IC50 [1] [µM] | Ki [2] [µM] |
| --- | --- | --- |
| CC(C)[C@H](N)C(=O)C[C@@H](CC(=O)OCc1ccccc1)C(=O)O | 19 | 19 |
| N[C@@H](Cc1ccccc1)C(=O)CCC(=O)OCc1ccccc1 | 915 | 905 |
| N[C@@H](Cc1ccccc1)C(=O)C[C@@H](CC(=O)OCc1ccccc1)C(=O)O | 69 | 68 |

More lines, in order of falling IC50 [1], values ahead:

| IC50 [1] [µM] | Ki [2] [µM] | Compound |
| --- | --- | --- |
| 422 | 417 | NC(CC(=O)OCc1ccccc1)C(=O)CCC(=O)O (stereo not given) |
| 134 | 133 | CC(C)[C@H](N)C(=O)CCC(=O)OCc1ccccc1 |

— ChEMBL document CHEMBL1138751, “Dipeptidomimetic ketomethylene isosteres as pro-moieties for drug transport via the human intestinal di-/tripeptide transporter hPEPT1: design, synthesis, stability, and biological investigations” (J Med Chem, 2004)
